{"source": "ChEMBL document CHEMBL1152619", "about": "“Synthesis and structure-activity relationships of dehydroaltenusin derivatives as selective DNA polymerase alpha inhibitors” (Bioorg Med Chem, 2009)", "key": {"[1]": {"test": "Selectivity index, ratio of IC50 for rat DNA polymerase beta to IC50 for calf thymus DNA polymerase alpha"}, "[2]": {"test": "Inhibition of calf thymus DNA polymerase alpha by [3H]dTTP incorporation assay", "design": "species or system Bos taurus", "in_short": "(§1)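 Enzymes: pol α immunoaffinity-purified from calf thymus; pol β purified from a recombinant rat pol β expression plasmid. Template-primer was poly(dA)/oligo(dT)12–18 (A/T = 2/1) with [³H]-dTTP as substrate. Inhibitor–enzyme premix was added to standard reaction mixture and incubated for 60 min at 37 °C. Remaining activity was expressed relative to the no-inhibitor control (100%).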"}, "[3]": {"biological_target": "DNA polymerase beta (Rattus norvegicus, UniProt P06766)", "test": "Inhibition of rat DNA polymerase beta by [3H]dTTP incorporation assay", "in_short": "as §1"}, "[4]": {"species": "Bos taurus", "test": "Inhibition of calf thymus DNA polymerase alpha assessed as complete inhibition of enzyme activity at 4 uM by [3H]dTTP incorporation assay"}, "[5]": {"biological_target": "Myosin light chain kinase, smooth muscle (Homo sapiens, UniProt Q15746)", "sequence (Q15746 whole entry)": "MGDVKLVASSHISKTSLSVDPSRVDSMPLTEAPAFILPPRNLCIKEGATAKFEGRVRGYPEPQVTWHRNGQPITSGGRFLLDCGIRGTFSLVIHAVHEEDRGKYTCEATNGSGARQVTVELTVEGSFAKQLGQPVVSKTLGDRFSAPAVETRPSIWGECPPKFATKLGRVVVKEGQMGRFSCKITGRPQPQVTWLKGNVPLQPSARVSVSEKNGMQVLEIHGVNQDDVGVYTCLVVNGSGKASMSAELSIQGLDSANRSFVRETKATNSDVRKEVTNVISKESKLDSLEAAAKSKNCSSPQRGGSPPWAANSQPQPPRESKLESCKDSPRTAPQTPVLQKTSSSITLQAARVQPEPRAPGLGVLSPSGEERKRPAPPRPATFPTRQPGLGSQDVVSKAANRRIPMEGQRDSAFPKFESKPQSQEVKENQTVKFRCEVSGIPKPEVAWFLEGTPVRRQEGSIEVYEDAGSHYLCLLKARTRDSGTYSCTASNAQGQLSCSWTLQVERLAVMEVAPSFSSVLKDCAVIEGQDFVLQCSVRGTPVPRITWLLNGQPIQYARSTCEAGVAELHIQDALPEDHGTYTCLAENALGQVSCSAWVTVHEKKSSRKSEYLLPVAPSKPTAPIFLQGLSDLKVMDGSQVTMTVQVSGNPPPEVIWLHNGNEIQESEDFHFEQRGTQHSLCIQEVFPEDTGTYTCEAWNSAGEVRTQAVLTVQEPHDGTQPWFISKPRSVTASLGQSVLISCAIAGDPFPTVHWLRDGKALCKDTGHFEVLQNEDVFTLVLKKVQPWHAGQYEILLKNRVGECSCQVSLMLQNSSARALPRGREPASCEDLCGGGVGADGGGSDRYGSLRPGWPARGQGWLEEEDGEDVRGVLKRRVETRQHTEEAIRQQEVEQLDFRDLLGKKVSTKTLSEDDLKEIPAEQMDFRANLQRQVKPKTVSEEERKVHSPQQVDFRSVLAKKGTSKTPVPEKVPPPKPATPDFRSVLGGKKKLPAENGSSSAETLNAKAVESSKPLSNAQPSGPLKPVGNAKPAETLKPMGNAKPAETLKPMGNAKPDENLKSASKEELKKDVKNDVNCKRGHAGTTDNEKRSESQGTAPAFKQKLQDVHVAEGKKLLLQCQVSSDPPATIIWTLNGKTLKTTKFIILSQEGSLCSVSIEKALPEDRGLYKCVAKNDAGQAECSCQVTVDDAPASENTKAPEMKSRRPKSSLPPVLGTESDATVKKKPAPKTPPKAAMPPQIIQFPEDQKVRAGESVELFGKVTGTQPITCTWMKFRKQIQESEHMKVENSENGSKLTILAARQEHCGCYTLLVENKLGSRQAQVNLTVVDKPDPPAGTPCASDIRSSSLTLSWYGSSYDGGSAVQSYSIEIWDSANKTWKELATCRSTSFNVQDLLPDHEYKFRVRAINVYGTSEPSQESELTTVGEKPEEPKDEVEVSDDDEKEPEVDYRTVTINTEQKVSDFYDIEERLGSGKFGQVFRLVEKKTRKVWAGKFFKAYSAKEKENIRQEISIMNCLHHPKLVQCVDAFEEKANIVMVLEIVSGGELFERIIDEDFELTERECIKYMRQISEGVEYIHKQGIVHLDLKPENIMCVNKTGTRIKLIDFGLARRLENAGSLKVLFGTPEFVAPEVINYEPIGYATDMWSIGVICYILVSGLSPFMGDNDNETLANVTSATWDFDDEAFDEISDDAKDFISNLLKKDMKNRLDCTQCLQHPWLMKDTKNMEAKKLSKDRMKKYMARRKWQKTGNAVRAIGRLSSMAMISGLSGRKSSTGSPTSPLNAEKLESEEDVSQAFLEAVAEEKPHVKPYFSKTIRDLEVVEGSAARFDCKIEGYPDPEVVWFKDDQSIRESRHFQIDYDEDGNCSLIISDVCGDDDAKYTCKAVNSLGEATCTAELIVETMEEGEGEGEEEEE", "test": "Inhibition of MLCK"}}, "note": "Active and inactive are the calls of the source. The calls are words filed in the database; no cut-off is given here.", "data": [{"smiles": "CCCOc1cc(O)c2c(c1)C1=CC(=O)C(O)=CC1(C)OC2=O", "note": "(stereo not given)", "values": [{"measurement": "Ratio IC50", "setting": "[1]", "result": 194}, {"measurement": "IC50", "setting": "[2]", "result": "Dose-dependent effect"}, {"measurement": "IC50", "setting": "[2]; read-out: IC50", "result": 0.18, "unit": "µM"}, {"measurement": "IC50", "setting": "[3]", "result": 35, "unit": "µM"}]}, {"smiles": "COc1cc(O)c2c(=O)oc3cc(O)c(O)cc3c2c1", "values": [{"measurement": "IC50", "setting": "[2]; read-out: IC50", "result": "> 200", "unit": "µM"}]}, {"smiles": "CCCCCCCCCCCCOc1cc(O)c2c(c1)C1=CC(=O)C(O)=CC1(C)OC2=O", "note": "(stereo not given)", "values": [{"measurement": "Ratio IC50", "setting": "[1]", "result": 183}, {"measurement": "IC50", "setting": "[2]", "result": "Dose-dependent effect"}, {"measurement": "IC50", "setting": "[2]; read-out: IC50", "result": 0.06, "unit": "µM"}, {"measurement": "IC50", "setting": "[3]", "result": 11, "unit": "µM"}]}, {"smiles": "COc1cc(O)c2c(c1)C1=CC(=O)C(O)=CC1(C)OC2=O", "note": "(stereo not given) [DEHYDROALTENUSIN]", "values": [{"measurement": "Ratio IC50", "setting": "[1]", "result": 94.1}, {"measurement": "Activity", "setting": "[4]", "result": "Active"}, {"measurement": "IC50", "setting": "[2]", "result": "Dose-dependent effect"}, {"measurement": "IC50", "setting": "[2]; read-out: IC50", "result": 0.68, "unit": "µM"}, {"measurement": "IC50", "setting": "[3]", "result": 64, "unit": "µM"}, {"measurement": "IC50", "setting": "[5]", "result": 0.69, "unit": "µM"}]}, {"smiles": "COc1cc(O)c2c(c1)C1=CC(=O)C=CC1(C)OC2=O", "note": "(stereo not given)", "values": [{"measurement": "IC50", "setting": "[2]; read-out: IC50", "result": "> 200", "unit": "µM"}]}, {"smiles": "COc1cc(O)c2c(=O)oc3cc(OCc4ccccc4)c(OCc4ccccc4)cc3c2c1", "values": [{"measurement": "IC50", "setting": "[2]; read-out: IC50", "result": "> 200", "unit": "µM"}]}, {"smiles": "CC12C=C(O)C(=O)C=C1c1cc(O)cc(O)c1C(=O)O2", "note": "(stereo not given) [DESMETHYLDEHYDROALTENUSIN]", "values": [{"measurement": "Ratio IC50", "setting": "[1]", "result": 142}, {"measurement": "IC50", "setting": "[2]", "result": "Dose-dependent effect"}, {"measurement": "IC50", "setting": "[2]; read-out: IC50", "result": 0.89, "unit": "µM"}, {"measurement": "IC50", "setting": "[3]", "result": 126, "unit": "µM"}]}, {"smiles": "CC12C=CC(=O)C=C1c1cccc(O)c1C(=O)O2", "note": "(stereo not given)", "values": [{"measurement": "IC50", "setting": "[2]; read-out: IC50", "result": "> 200", "unit": "µM"}]}, {"smiles": "CC12C=C(O)C(=O)C=C1c1cccc(O)c1C(=O)O2", "note": "(stereo not given)", "values": [{"measurement": "Ratio IC50", "setting": "[1]", "result": 371}, {"measurement": "IC50", "setting": "[2]", "result": "Dose-dependent effect"}, {"measurement": "IC50", "setting": "[2]; read-out: IC50", "result": 0.24, "unit": "µM"}, {"measurement": "IC50", "setting": "[3]", "result": 89, "unit": "µM"}]}, {"smiles": "CCCCCCOc1cc(O)c2c(c1)C1=CC(=O)C(O)=CC1(C)OC2=O", "note": "(stereo not given)", "values": [{"measurement": "Ratio IC50", "setting": "[1]", "result": 267}, {"measurement": "IC50", "setting": "[2]", "result": "Dose-dependent effect"}, {"measurement": "IC50", "setting": "[2]; read-out: IC50", "result": 0.09, "unit": "µM"}, {"measurement": "IC50", "setting": "[3]", "result": 24, "unit": "µM"}]}]}
